Screens from PubChem.
hERG rescue = shields human hERG channel from block by proarrhythmic agents. CHO-hERG, FluxOR thallium flux, dofetilide IC70 present. activation (rescue from dofetilide block), less the hit threshold, % at 10 µM. actives 0.51% (n = 310,000). AID 1511;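 active means activation above the mean of controls blocked by dofetilide plus 5 SD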;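 further: thallium influx through hERG after potassium depolarization seen as dye fluorescence rise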
KCNK9 inh = blocks the human KCNK9 two-pore domain potassium channel; HEK293 KCNK9, FluxOR thallium flux fluorescence; active compounds read low; B-score at 10 µM; actives 1.2% (n = 310,000);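 active means ratio B-score over 3 SD below the library mean, with starting fluorescence within 5 SD of its mean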;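 further: negative B-score means less thallium flux so channel inhibition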
Target sequence (Q9NPC2 whole entry, looked up, the tested form may be a part): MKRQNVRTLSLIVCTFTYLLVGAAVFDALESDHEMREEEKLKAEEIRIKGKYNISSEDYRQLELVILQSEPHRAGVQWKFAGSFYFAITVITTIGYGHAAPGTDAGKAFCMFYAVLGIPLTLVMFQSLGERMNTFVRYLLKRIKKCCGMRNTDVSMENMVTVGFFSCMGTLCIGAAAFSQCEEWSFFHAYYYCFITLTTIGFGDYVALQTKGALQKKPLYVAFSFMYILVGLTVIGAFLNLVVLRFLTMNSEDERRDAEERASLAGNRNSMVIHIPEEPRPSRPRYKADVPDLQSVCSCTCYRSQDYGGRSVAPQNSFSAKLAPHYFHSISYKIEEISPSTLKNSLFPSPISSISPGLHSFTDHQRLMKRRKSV
KCNK3 block = human KCNK3 channel inhibition, primary screen | CHO-KCNK3 thallium flux, FluxOR fluorescence; active compounds read low | AID 602410 | O14649 | B-score at 10 µM | actives 0.84% (n = 340,000);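 active means B-score under library mean minus 4 SD, starting fluorescence ratio at most library mean plus 5 SD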;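 further: more negative B-score means stronger inhibition of thallium flux through KCNK3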
Kir21 inh = blocks the mouse Kir2.1 inward-rectifier potassium channel; P35561; HEK293-Kir2.1, FluxOR thallium flux fluorescence; active compounds read low; B-score at 10 µM; actives 0.85% (n = 310,000); AID 1672;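 active means fluorescence ratio B-score at or below minus 3 SD of library scores, with starting-brightness B-score within 2 SD, cut at about -4.2 in these data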;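 further: channel flux triggered by added potassium and thallium sulfate stimulus; B-score of peak minus minimum fluorescence over baseline after thallium stimulus; more negative B-score means stronger Kir2.1 block with less thallium influx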
KCNQ1 block = inhibitors of human KCNQ1 potassium channel; actives 1.3% (n = 310,000); B-score at 10 µM; AID 2642; CHO-K1 KCNQ1, FluxOR thallium flux fluorescence; active compounds read high; P51787;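 active means compounds whose thallium flux B-score, printed positive for inhibition, exceeds three library SD while starting fluorescence stays within three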;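 further: channel opened by potassium depolarization with thallium stimulus after 20 min compound exposure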
KCNQ1 act = human KCNQ1 channel potentiation or activation; B-score at 10 µM; P51787; CHO-K1 KCNQ1, thallium flux FluxOR fluorescence; active compounds read high; actives 0.35% (n = 310,000); AID 2648;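 active means fluorescence ratio B-score, a plate-corrected score, at least three library SD, with initial intensity B-score within 5 SD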
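assay system = KCNQ1-transfected CHO-K1 cells | medium = assay buffer with matched DMSO | probe or stimulus = depolarizing K+/Tl+ stimulus, K2SO4 and Tl2SO4 each 12.5 mM in 5x stock | dosing = single dose | incubation = dye 90 min, compound 20 min, room temperature | detection = kinetic FluxOR fluorescence, 10 s baseline plus 110 s post-stimulus | evaluation = ratio B score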
KCNK9 inh conf = human KCNK9 inhibitor confirmation; AID 492992; HEK293 KCNK9 cells, FluxOR thallium flux fluorescence; actives 43% (n = 4,900); inhibition, % at 10 µM; shares compounds with KCNK9 inh;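 active means thallium signal inhibited by more than 5 SD of the compound-free buffer control wells, on both duplicate plates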
Kir2-1 spec = tests whether KCNK9 modulators also affect mouse Kir2.1; shares compounds with KCNK9 inh; Kir2.1 cells, FluxOR thallium flux fluorescence; inhibition, % at 10 µM; actives 4% (n = 4,900); AID 492993;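 active means thallium signal drop more than 5 SD beyond the mean of the no-compound control wells, seen in both duplicate plates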;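 further: signal is fluorescence rise after thallium addition divided by baseline fluorescence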
KCNK9 uninduced = second check of KCNK9 modulator effects in non-induced HEK293 cells. shares compounds with KCNK9 inh. FluxOR thallium flux. inhibition, % at 10 µM. actives 40% (n = 4,900);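 active means thallium signal drop beyond 5 SD of the untreated control mean, on both duplicate plates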
A number is an active result. In the library only some 3.7% were active in any assay of this set; here they are far more common.

CCCCSc1cnn(-c2ccccc2)c(=O)c1SCCCC was read as hERG rescue inactive, KCNK9 inh -9.9, KCNK3 block inactive, Kir21 inh inactive, KCNQ1 block 6, KCNQ1 act inactive, KCNK9 inh conf 52%, Kir2-1 spec inactive and KCNK9 uninduced 48%.
CN1CCN(CCCNC(=O)c2ccc(/C=C3\Oc4ccccc4N(Cc4ccccc4F)C3=O)cc2)CC1 was read as hERG rescue inactive, KCNK9 inh inactive, KCNK3 block inactive, Kir21 inh inactive, KCNQ1 block inactive and KCNQ1 act inactive.
For O=C(CCCN1C(=O)/C(=C/c2ccccc2OC(F)F)SC1=S)Nc1cccnc1 the results were KCNK3 block inactive.
For Nc1cc2c(cc1Br)-c1c(C(=O)O)cccc1C2O (stereo not drawn) the results were KCNK3 block inactive.
CCC1=C/C(=C/c2sc3ccccc3[n+]2CC)CC(C)(C)C1 was read as hERG rescue inactive, KCNK9 inh inactive, KCNK3 block inactive, Kir21 inh inactive, KCNQ1 block inactive and KCNQ1 act inactive.
Screening O=C(NCCO)c1c(O)c2cccc3c2n(c1=O)CC3 returned hERG rescue inactive, KCNK9 inh inactive, KCNK3 block inactive, Kir21 inh inactive, KCNQ1 block inactive and KCNQ1 act inactive.
Screening Cc1ccc(Cl)cc1N1CCN(CC(=O)NC2CCCc3ccccc32)CC1 (stereo not drawn) returned hERG rescue inactive, KCNK9 inh inactive, KCNK3 block inactive, Kir21 inh inactive, KCNQ1 block inactive, KCNQ1 act inactive, KCNK9 inh conf inactive, Kir2-1 spec inactive and KCNK9 uninduced inactive.
Screening COc1ccc(N2CCN(C3CCCCC3NS(=O)(=O)c3ccc(Cl)cc3)CC2)cc1 (stereo not drawn) returned hERG rescue inactive, KCNK9 inh inactive, KCNK3 block inactive, Kir21 inh inactive, KCNQ1 block inactive, KCNQ1 act inactive, KCNK9 inh conf inactive, Kir2-1 spec inactive and KCNK9 uninduced inactive.
For O=C(Nc1ccc(Nc2ccccc2)cc1)C(Cl)(Cl)Cl the results were hERG rescue inactive, KCNK9 inh inactive, KCNK3 block inactive, Kir21 inh inactive, KCNQ1 block inactive and KCNQ1 act inactive.
Screening O=C1C(Cl)=C(N2CCN(Cc3ccccc3)CC2)C(=O)N1Cc1ccccc1 returned hERG rescue inactive, KCNK9 inh inactive, KCNK3 block inactive, Kir21 inh inactive, KCNQ1 block inactive, KCNQ1 act inactive, KCNK9 inh conf inactive, Kir2-1 spec inactive and KCNK9 uninduced inactive.
`Cc1ccc(C)c(N2CCN(C(=O)c3ccc(CS(=O)Cc4cccc(Cl)c4)o3)CC2)c1` (stereo not drawn) gave hERG rescue inactive, KCNK9 inh inactive, KCNK3 block inactive, Kir21 inh inactive, KCNQ1 block inactive, KCNQ1 act inactive, KCNK9 inh conf inactive, Kir2-1 spec inactive and KCNK9 uninduced inactive.
Cc1c(CCNC=O)cc(C)c2c3c(oc12)CCCC3 was read as KCNK3 block inactive.
Screening COCCCNC(=S)N1CCN(c2nc3ccccc3s2)CC1 returned hERG rescue inactive, KCNK9 inh inactive, KCNK3 block inactive, Kir21 inh inactive, KCNQ1 block inactive and KCNQ1 act inactive.
Screening Cc1ccc(C(C)C)c(OC(=O)/C=C/c2ccccc2)c1 returned hERG rescue inactive, KCNK9 inh inactive, KCNK3 block inactive, Kir21 inh inactive, KCNQ1 block inactive, KCNQ1 act inactive, KCNK9 inh conf inactive, Kir2-1 spec inactive and KCNK9 uninduced inactive.
Screening Clc1ccc(CSc2ncnc3c2ncn3C2CCCCO2)cc1 (stereo not drawn) returned KCNK3 block inactive.
For Cc1cccc(N2CCN(C(=O)c3ccc(CS(=O)Cc4ccc(Cl)cc4)o3)CC2)c1C (stereo not drawn) the results were hERG rescue inactive, KCNK9 inh inactive, KCNK3 block inactive, Kir21 inh inactive, KCNQ1 block inactive and KCNQ1 act inactive.
Screening Cc1cccc(NS(=O)(=O)c2c(C)noc2C)c1 returned hERG rescue inactive, KCNK9 inh inactive, KCNK3 block inactive, Kir21 inh inactive, KCNQ1 block inactive and KCNQ1 act inactive.
Screening O=C(NCCCCNCCCNC(=O)c1ccccc1)c1ccccc1 returned KCNK3 block inactive.
Screening COC(=O)[C@H](CCSC)NC(=O)Cn1cnc(C(=O)Nc2ccc(C)c(C)c2)n1 returned KCNK3 block inactive.
`C[C@]12CCC(O)CC1CCC1C2CC[C@]2(C)C(c3cc(C(F)(F)F)n[nH]3)CCC12` (stereo partly drawn) gave hERG rescue inactive, KCNK9 inh -13, KCNK3 block inactive, Kir21 inh inactive, KCNQ1 block inactive, KCNQ1 act inactive, KCNK9 inh conf 33%, Kir2-1 spec inactive and KCNK9 uninduced 63%.
For CCc1nc2c(s1)CCc1onc(-c3ccc(Cl)cc3)c1-2 the results were hERG rescue inactive, KCNK9 inh -13, KCNK3 block inactive, Kir21 inh inactive, KCNQ1 block inactive, KCNQ1 act inactive, KCNK9 inh conf 70%, Kir2-1 spec inactive and KCNK9 uninduced 38%.
`COc1ccc(-c2cn(-c3ccc(C)cc3)c(=O)n2CC(=O)Nc2ccc(OC)cc2OC)cc1` gave hERG rescue inactive, KCNK9 inh inactive, KCNK3 block inactive, Kir21 inh inactive, KCNQ1 block inactive, KCNQ1 act inactive, KCNK9 inh conf inactive, Kir2-1 spec inactive and KCNK9 uninduced inactive.
`Cc1c(NC(=O)COC(=O)c2ccc(F)c(S(=O)(=O)N3CCOCC3)c2)c(=O)n(-c2ccccc2)n1C` gave hERG rescue inactive, KCNK9 inh inactive, KCNK3 block inactive, Kir21 inh inactive, KCNQ1 block inactive and KCNQ1 act inactive.
Screening CCN(CC(=O)NC1CCS(=O)(=O)C1)S(=O)(=O)c1ccc(C)cc1C (stereo not drawn) returned hERG rescue inactive, KCNK9 inh inactive, KCNK3 block inactive, Kir21 inh inactive, KCNQ1 block inactive and KCNQ1 act inactive.
